Results collected from several papers.
Compare with care: the assays were run in different laboratories.
Target: Alpha-2A adrenergic receptor (ADRA2A, Homo sapiens, UniProt P08913)
Tested at: 10 µM
Residues used in one study (P08913 1-465): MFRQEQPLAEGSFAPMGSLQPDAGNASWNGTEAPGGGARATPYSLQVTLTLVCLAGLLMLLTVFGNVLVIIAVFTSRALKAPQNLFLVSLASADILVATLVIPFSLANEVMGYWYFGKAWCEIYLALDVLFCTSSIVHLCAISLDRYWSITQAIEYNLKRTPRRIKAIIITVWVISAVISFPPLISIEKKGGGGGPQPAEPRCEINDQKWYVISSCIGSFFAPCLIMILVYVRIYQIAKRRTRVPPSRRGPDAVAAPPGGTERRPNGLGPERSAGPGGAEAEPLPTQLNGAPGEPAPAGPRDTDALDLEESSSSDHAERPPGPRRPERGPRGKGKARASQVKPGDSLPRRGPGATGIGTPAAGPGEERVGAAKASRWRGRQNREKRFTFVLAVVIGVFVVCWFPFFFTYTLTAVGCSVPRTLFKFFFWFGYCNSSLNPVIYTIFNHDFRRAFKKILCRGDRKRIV

COc1cc(NC(C)=O)c(Cl)cc1C(=O)Nc1nccs1
inhibition (cell-free assay): -7%

O=C1c2ccccc2C(=O)N1CC#Cc1ccc2c(c1)C=C([N+](=O)[O-])C(C(F)(F)F)O2 (centres unmarked)
inhibition (ligand displacement; radioligand): 88%

O=C(c1ccc(Cl)cc1)N(Cc1ccccc1)C1CCCCC1
inhibition (cell-free assay): 4%

N#Cc1cc(Cn2c(N3CCCC3)nc3ccccc32)ccc1F
inhibition (ligand displacement): 31.6%

CN([C@@H]1CCc2c(CC(=O)O)c3ccccc3n2C1)S(=O)(=O)c1ccc(F)cc1
inhibition (ligand displacement): -3.89%

Ic1cccc2cnccc12
inhibition (ligand displacement; radioligand): 13%

CCN(Cc1ccccc1C(F)(F)F)C(=O)C1CCN(S(=O)(=O)c2ccc3[nH]ncc3c2)CC1
inhibition (ligand displacement; radioligand): 37%

CC(=O)C1=C(C)N(c2cccc(C(F)(F)F)c2)C(=O)N[C@H]1c1ccc(C#N)nc1
inhibition (ligand displacement): -8.89%

CCN(CC)c1ccc(C2Nc3ccc(C(=O)c4ccccc4)cc3NC3=C2C(=O)CC(C)(C)C3)cc1 (centres unmarked)
inhibition (ligand displacement; radioligand): 5%

Cc1cc(-c2nc(CN3CCNCC3)no2)cc2c1C(=O)N(Cc1ccc(OC(F)(F)F)cc1)C2
inhibition (ligand displacement; radioligand): 41%

CCCNc1nc2ccccc2n1Cc1ccc(Cl)cc1
inhibition (ligand displacement): 90.2%
